Drawing on ChEMBL document CHEMBL1149173, “Design, synthesis, and biological evaluation of hybrid molecules containing alpha-methylene-gamma-butyrolactones and polypyrrole minor groove binders” (J Med Chem, 2004), this text covers IC50 for four compounds.

Holding throughout (type): functional, cell-based
One test has as its system CCRF-CEM. Description: Inhibitory concentration required to inhibit human T-lymphoblast CEM cells proliferation. The method, boiled down:
(§1)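 Human T-lymphocyte cells seeded at 300000–500000 cells/mL and mixed 1:1 with serial compound dilutions. Incubated 3 days at 37 °C, then cell number counted with a Coulter counter. IC50 taken as the concentration giving 50% inhibition of proliferation, as mean ± SE from dose–response curves of at least three independent experiments.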

For the next test, the system named is FM3A. Nature of the test: Inhibitory concentration required to inhibit murine mammary carcinoma FM3A cells proliferation. Conditions: Mus musculus. The method, boiled down: (§2)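 Murine cells were suspended at 300000–500000 cells/mL and added 1:1 to wells holding serial dilutions of compound. Cells were counted by Coulter counter after 2 days at 37 °C. IC50 is the concentration inhibiting cell proliferation by 50%, given as mean ± SE from dose–response curves of at least three independent experiments.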

For the next test, the system named is L1210. Description: Inhibitory concentration required to inhibit murine leukemia L1210 cells proliferation. The note with it: Mus musculus. The method, boiled down:
as §2

The next test has as its system MOLT-4. Description: Inhibitory concentration required to inhibit human T-lymphoblast Molt4 cells proliferation. Summed up:
as §1

Broadly, the IC50 is the concentration that inhibits the measured activity by half. Higher therefore signals a need for much substance. For `C=C1CC(COc2cc(C(=O)O)n(C)n2)(c2ccccc2)OC1=O` (stereo unspecified), the IC50 in the test with CCRF-CEM stood at 174 µM; in the test with FM3A, 189 µM; in the test on L1210, 107 µM; in the test on MOLT-4, 189 µM.

With `C=C1CC(C)(COc2cc(C(=O)O)n(C)n2)OC1=O` (stereo unspecified), the IC50 in the test on CCRF-CEM came out at 402 µM; in the test on FM3A, 755 µM; in the test with L1210, 522 µM; in the test on MOLT-4 it was 746 µM.

Regarding `C=C1CC(COc2cc(C(=O)O)n(C)n2)(c2ccc(Cl)cc2)OC1=O` (stereo unspecified), the IC50 in the test with CCRF-CEM was 57.9 µM; in the test with FM3A it was 99.2 µM; in the test with L1210, 13 µM; in the test with MOLT-4 it was 46.9 µM.

Take `C=C1CC(COc2cc(C(=O)O)n(C)n2)(c2ccc(-c3ccccc3)cc2)OC1=O` (stereo unspecified): the half-maximal inhibitory concentration (IC50) in the test on CCRF-CEM turned out to be 18.5 µM; in the test with FM3A, 42 µM; in the test with L1210 it was 14.8 µM; in the test with MOLT-4, 9.4 µM.
